Assay results pooled from the literature.
Protocols differ between the studies behind these lines.
Target: Homeodomain-interacting protein kinase 4 (HIPK4, Homo sapiens, UniProt Q8NE63)
Sequence (Q8NE63 1-616, as in one of the studies): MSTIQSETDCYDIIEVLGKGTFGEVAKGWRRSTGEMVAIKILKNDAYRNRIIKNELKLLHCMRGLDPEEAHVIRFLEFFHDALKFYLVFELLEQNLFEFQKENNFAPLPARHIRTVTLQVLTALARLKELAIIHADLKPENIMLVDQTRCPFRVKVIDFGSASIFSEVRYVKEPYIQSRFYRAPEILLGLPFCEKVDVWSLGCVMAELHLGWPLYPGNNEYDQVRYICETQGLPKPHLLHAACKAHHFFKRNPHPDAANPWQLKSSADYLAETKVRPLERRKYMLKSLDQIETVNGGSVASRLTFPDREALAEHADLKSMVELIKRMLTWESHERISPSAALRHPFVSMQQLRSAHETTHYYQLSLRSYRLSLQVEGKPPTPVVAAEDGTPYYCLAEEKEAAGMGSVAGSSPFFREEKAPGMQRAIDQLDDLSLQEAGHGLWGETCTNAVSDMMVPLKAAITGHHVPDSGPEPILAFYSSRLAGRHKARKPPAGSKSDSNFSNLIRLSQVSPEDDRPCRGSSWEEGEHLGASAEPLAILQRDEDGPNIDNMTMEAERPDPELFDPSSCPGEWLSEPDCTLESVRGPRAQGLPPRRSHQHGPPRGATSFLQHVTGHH

SMILES	assay	setting	quantity	value
N#Cc1cccc(Nc2nc3cc(C(=O)O)ccc3c3cnccc23)c1	enzyme activity, inhibitor, radiometric	1 µM	remaining activity	29%
N#CCCc1ccc2c(c1)-c1[nH]c3ccc([N+](=O)[O-])cc3c1CC(=O)N2	cell-free assay	0.5 µM	remaining signal	113%
C[C@@H](c1cccc(C#N)c1)n1cc(Cl)cc(C(N)=O)c1=N	cell-free assay, competition with immobilised ligand	1 µM	remaining binding	100%
O=C(O)c1ccc2c(c1)nc(Nc1ccc(F)c(Cl)c1)c1ccncc12	enzyme activity, inhibitor, radiometric	1 µM	remaining activity	75%
Nc1ncnc2occ(-c3ccc(NC(=O)Nc4cc(C(F)(F)F)ccc4F)cc3)c12	cell-free assay, inhibitor	20 µM	remaining signal	0.95%
O=C1NC(=O)c2cc(Nc3ccc(F)cc3)c(Nc3ccc(F)cc3)cc21	cell-free assay	0.5 µM	remaining signal	82.5%
O=C(O)c1ccc2c(c1)nc(Nc1cccc(F)c1)c1ncncc12	enzyme activity, inhibitor, radiometric	1 µM	remaining activity	52%
CC(C)CC(=O)N1CCc2nc(-c3ccc(Br)cc3)nc(N(C)Cc3ccccc3)c2C1	cell-free assay, competition with immobilised ligand	0.1 µM	remaining binding	61%
O=C(O)c1ccc2c(c1)nc(Nc1ccc3ccccc3c1)c1ccncc12	enzyme activity, inhibitor, radiometric	1 µM	remaining activity	-10%
CNC(=O)c1cc2c(Oc3ccc(NC(=O)C4(C(=O)Nc5ccc(F)cc5)CC4)cc3)ccnc2cc1OC	enzyme activity, inhibitor, radiometric	1 µM	inhibition	102%
COc1ccc(COc2ccc(Cc3cnc(N)nc3N)cc2OC)cc1	cell-free assay	0.5 µM	remaining signal	97.7%
CC(=O)c1c(NS(C)(=O)=O)c2cc(-c3ccc(Cl)cc3)c(-c3ccc(Cl)cc3Cl)nc2n(C)c1=O	cell-free assay, competition with immobilised ligand	1 µM	remaining binding	93%
COc1cccc(Nc2nc3cc(C(=O)O)ccc3c3cnccc23)c1	enzyme activity, inhibitor, radiometric	1 µM	remaining activity	-14%
O=C(Nc1cnc(Oc2ccc(F)cc2)nc1)N1CCc2ncccc2[C@@H]1c1ccc(F)cc1	cell-free assay, competition with immobilised ligand	1 µM	remaining binding	100%
CN1CC(Oc2cnc(C#N)cc2-c2ccn3nc(NC(=O)C4CC4)cc3c2)C1	enzyme activity, inhibitor	1 µM	inhibition	2%
O=C(O)c1ccc2c(c1)nc(NCCc1cccc(Cl)c1)c1ccncc12	enzyme activity, inhibitor, radiometric	1 µM	remaining activity	47%
CS(=O)(=O)N1CCCC(NC(=O)[C@H](CCC2CCCCC2)NC(=O)c2ccc(CNC(=O)c3cnc4ccccn34)cc2)C1 (some centres unmarked)	cell-free assay, competition with immobilised ligand	0.1 µM	remaining binding	88%
CCOc1cc(-c2nncn2C)ccc1Nc1ncc2cc(C)nc(NCC(C)(C)C)c2n1	enzyme activity, inhibitor, FRET	1 µM	inhibition	< 15%
CCCOc1ccc([C@@H]2[C@@H](C(=O)O)[C@H](c3ccc4c(c3)OCO4)CN2CC(=O)Nc2c(CC)cccc2CC)cc1	cell-free assay, competition with immobilised ligand	1 µM	remaining binding	65%
COc1cc2ncnc(Nc3ccc(Oc4ccccc4)c(C)c3C)c2cc1OC	enzyme activity, inhibitor	1 µM	inhibition	-2%
